Compound activity (PubChem)
An excerpt weighted towards active compounds, which were near 4.6% of everything screened.
TAAR1 agonist: human TAAR1 agonists, primary screen, Fluo-8 calcium fluorescence, CHO RD-HGA16 cells; Trace amine-associated receptor 1 (Homo sapiens), Q96RJ0; vehicle wells 0%, saturating PEA agonist 100%; activation, % at 3 µM; 360,000 compounds, 0.99% hits; AID 624467, 2012;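 active = activation above the mean activation of all test compounds in the run plus 3 SD, cut at about 38% in these data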
Target sequence (Q96RJ0 whole entry, looked up): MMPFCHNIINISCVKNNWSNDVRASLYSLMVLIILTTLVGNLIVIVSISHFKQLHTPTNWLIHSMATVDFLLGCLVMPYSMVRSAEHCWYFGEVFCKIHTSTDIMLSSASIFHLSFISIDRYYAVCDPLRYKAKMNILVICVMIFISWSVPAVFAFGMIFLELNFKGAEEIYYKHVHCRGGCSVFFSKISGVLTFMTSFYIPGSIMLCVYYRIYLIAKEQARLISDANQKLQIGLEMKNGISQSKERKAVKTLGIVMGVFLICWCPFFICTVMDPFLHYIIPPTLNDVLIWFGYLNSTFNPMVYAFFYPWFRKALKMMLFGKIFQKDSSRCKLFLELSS
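test system = CHO RD-HGA16 cells carrying human TAAR1 plus Gα16 | schedule = 17-24 h seeding, 75 min 37 °C dye, 30 min RT | compound dosing = 3 µM single concentration | control set = DMSO and PEA EC100 | replicates = n 1 | signal = Fluo-8 fluorescence, 5 s baseline then 140 s kinetic read | measure = percent activation vs PEA EC100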
CHO parental Ca: ATP-evoked calcium signal inhibitors, parental CHO, primary screen, counter-screen for OX1R antagonist project, cell-based, fluorescence, Fluo-8 calcium dye; parental CHO-K1, ATP-induced calcium, Fluo-8 fluorescence; inhibition, % at 5.6 µM; 330,000 compounds, 0.63% hits; AID 463079, 2010;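 active = inhibition above that plate's mean sample inhibition plus 3 SD, cut at about 26% in these data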;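 also: 0% = ATP-challenged DMSO wells and 100% = DMSO wells without ATP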
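Assay system: parental CHO cells; Read-out basis: percent inhibition of ATP-evoked calcium rise, normalized to controls; Benchmarks: ATP and no-ATP DMSO wells; Compound dosing: single nominal dose of 5.6 µM per compound; Signal: Fluo-8 calcium dye fluorescence; Also added: ATP as calcium-mobilizing challenge; Repeats: singlicate.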
OX1R antag-1: antagonists of human orexin 1 receptor (OX1R). OX1R-expressing cells, FRET antagonist read-out. inhibition, % at 6.6 µM. 330,000 compounds, 1.8% hits. AID 485270, 2010; in the data active = inhibition mostly above about 38%, no sharp cut-off; inactive = mostly below about 40%;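 also: 0% = agonist challenge alone and 100% = reference antagonist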
OX1R antag-2: OX1R (HCRTR1) antagonists, primary screen, fluorescence, CHO/OX1R cells, Fluo-8 calcium, orexin A; Orexin/Hypocretin receptor type 1 (Homo sapiens), O43613; Fluo-8 calcium fluorescence; inhibition, % at 5 µM; 330,000 compounds, 0.43% hits; AID 434989, 2010;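 active = inhibition above its plate's threshold, mean inhibition of all tested compounds on the plate plus 3 SD, cut at about 37% in these data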;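 also: 0% = orexin A challenge wells and 100% = SB-334867-A antagonist wells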
GPR7 antagonist: GPR7 receptor antagonists, primary screen, cell-based, fluorescence, single concentration. 290,000 compounds, 1.1% hits. GPR7-expressing cells, fluorescence antagonist assay. inhibition, % at 4.4 µM; in the data active = inhibition above about 16%, passing the limit was not always enough;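 also: cells stimulated with the agonist NPW; 0% = agonist with vehicle and 100% = vehicle without agonist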
Target sequence (P48145 whole entry, looked up): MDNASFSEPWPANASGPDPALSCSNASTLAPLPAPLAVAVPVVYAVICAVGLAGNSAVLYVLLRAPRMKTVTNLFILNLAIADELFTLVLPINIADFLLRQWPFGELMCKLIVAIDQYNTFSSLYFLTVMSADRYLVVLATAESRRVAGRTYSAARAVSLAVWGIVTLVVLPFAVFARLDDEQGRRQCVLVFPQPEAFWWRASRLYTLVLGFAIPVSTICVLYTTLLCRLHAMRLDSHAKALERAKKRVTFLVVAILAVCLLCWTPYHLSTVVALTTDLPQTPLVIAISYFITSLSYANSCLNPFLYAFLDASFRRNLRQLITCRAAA
TAAR1 antagonist: human TAAR1 antagonists, primary screen, Fluo-8 calcium fluorescence, CHO RD-HGA16 cells | Trace amine-associated receptor 1 (Homo sapiens), Q96RJ0 | antagonist | inhibition, % at 3 µM | 360,000 compounds, 1.5% hits;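 active = inhibition above a per-plate cutoff, the mean inhibition of test compounds on that plate plus 3 SD, cut at about 49% in these data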;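 also: 0% = DMSO plus EC80 beta-PEA response and 100% = DMSO alone without agonist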
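Test system – hTAAR1-expressing CHO RD-HGA16 cells, Gα16-coupled · Also added – β-PEA at EC80 concentration, post-compound challenge · Compound – 3 µM, single point · Incubation – dye loading 75 min at 37 °C, then 30 min room temperature · Measured by – Fluo-8 intracellular calcium dye fluorescence, real-time kinetic reads · Benchmarks – vehicle and agonist controls · Replicates – singlicate, one well per test compound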
GPR7 antag conf: GPR7 receptor antagonists, confirmation, cell-based, fluorescence, single concentration | shares compounds with GPR7 antagonist | GPR7-expressing cells, calcium fluorescence antagonist mode | inhibition, % at 4.4 µM | 2,400 compounds, 52% hits; in the data active = inhibition above about 24%;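 also: stimulated with the GPR7 agonist NPW; 0% = agonist plus vehicle and 100% = vehicle alone without agonist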
MCHR1 antagonist: MCHR1 antagonists in cells, counter-screen for GPR7 antagonist project, cell-based, fluorescence, human. 2,400 compounds, 62% hits. shares compounds with GPR7 antagonist. AID 2148, 2009. MCHR1-expressing cells, fluorescence antagonist assay. inhibition, % at 4.4 µM; in the data active = inhibition above about 22%;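 also: 0% = vehicle with agonist and 100% = vehicle without agonist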
Active calls of the source: *; · = no result given.

SMILES	TAAR1 agonist	CHO parental Ca	OX1R antag-1	OX1R antag-2	GPR7 antagonist	TAAR1 antagonist	GPR7 antag conf	MCHR1 antagonist
O=C(Nc1ccc(N2CCOCC2)c(Cl)c1)c1ccc(-n2cnnc2)cc1	2	3	15	-6	4	1	·	·
O=C(CN1C2=NCCN2c2ccccc21)C12CC3CC(CC(C3)C1)C2	25	-22	8	10	42*	-10	40*	32*
Cc1ccccc1NS(=O)(=O)c1ccc(C(=O)N2CCCC2)cc1	3	-12	18	-15	·	-2	·	·
CCOC(=O)c1ccc(NC(=O)Cn2ncc(Cl)c(Cl)c2=O)cc1	0	11	7	17	9	14	·	·
Cc1cccc2cc(C3CC(c4ccco4)=NN3S(C)(=O)=O)c(Cl)nc12 (centres undefined)	2	-17	10	-6	22*	-3	2	12
O=C(O)CCN1C(=O)c2ccc(NC(=O)c3cccs3)cc2C1=O	2	-1	19	-18	-11	-8	·	·
Fc1ccc(NC(=S)Nc2cccnc2)cc1	6	-4	13	-17	-8	30	·	·
Cc1ccccc1CN1CCNC1=O	1	-4	11	-7	-16	-3	·	·
Clc1ccccc1-c1nnc2n1-c1ccccc1SC2	3	-9	13	1	-10	-11	·	·
COCc1cc(N2CCNC[C@H]2C)ccc1N1CCN(Cc2ccccc2)[C@@H](C)C1	3	·	·	·	·	-7	·	·
O=C(NC1CCCCC1)C(c1ccncc1)N(Cc1ccc2c(c1)OCO2)C(=O)c1cnsn1 (centres undefined)	9	-7	11	-11	26*	-11	30*	9
Cc1cccn2c(CN(C)CCC3CCCCO3)c(C(=O)N3CCCCC3)nc12 (centres undefined)	6	-11	4	-14	38*	1	-5	18
CC(CC(=O)NC1CCCC1)c1ccccc1 (centres undefined)	7	-2	32	-36	34*	5	5	-1
NC1=NC[C@H](Cc2ccc(O)cc2)N1CCCCC1CCCCC1	9	-6	23	-7	·	-2	·	·
COC(=O)C1=C(C)N(Cc2ccccc2C(F)(F)F)C(=NCc2ccc(C(F)(F)F)cc2)NC1c1ccccc1 (centres undefined)	3	·	·	·	·	-16	·	·
N#Cc1c(N2CCCCC2)nc(N2CCCCC2)c2c1CCN(Cc1ccccc1)C2	18	-12	10	-22	46*	5	-13	17
COc1ccc(-c2cc(NC=O)c3ncc(-c4ccc(C(C)=O)cc4)n3c2)cc1OC	8	·	·	·	·	26	·	·
Cn1cc(CC(=O)Nc2ccc(Nc3cccnc3)cc2)c2ccccc21	5	·	·	·	·	5	·	·
Nc1nc(-c2ccc([N+](=O)[O-])cc2)cc(=O)[nH]1	0	·	·	·	·	-6	·	·
CCC(=O)c1cn(CC(=O)Nc2ccccc2Cl)c2ccccc12	2	-13	20	-8	26*	5	12	16
O=C(c1ccccn1)N(Cc1ccco1)C1(C(=O)NC2CCCC2)CCCCC1	13	-11	17	-16	37*	-5	28*	21
Cc1c(C(=O)NCc2cccs2)sc(=O)n1Cc1ccc(S(C)(=O)=O)cc1	5	·	·	·	·	-14	·	·
CCOC(=O)c1cnc(-n2nc(C)cc2C)nc1NC1CCCCC1	31	71*	15	74*	28*	23	77*	73*
CCc1ccccc1S(=O)(=O)c1c(C)cc(C)nc1Cl	0	-13	18	-27	-11	-16	·	·
O=C(COC(=O)c1ccccc1F)c1ccc(-n2nncc2-c2ccco2)cc1	2	6	15	-16	22*	34	7	26*
SMILES	TAAR1 agonist	CHO parental Ca	OX1R antag-1	OX1R antag-2	GPR7 antagonist	TAAR1 antagonist	GPR7 antag conf	MCHR1 antagonist
N#Cc1ccc(C2CC(OCCF)=CC(=O)O2)cc1 (centres undefined)	0	·	·	·	·	3	·	·
CCc1ccc(-n2c(SCC(=O)N3Cc4ccccc4CC3C(=O)O)nnc2-c2ccncc2)cc1 (centres undefined)	1	-23	16	-4	21*	-16	3	-2
CCOC(=O)C1(CCOc2ccccc2)CCN(Cc2cccc(OC)c2OC)CC1	5	37*	22	-17	32*	-3	24*	54*
COc1ccc(CCNC(=O)C2CCCN(S(=O)(=O)c3ccc(F)cc3)C2)cc1OC (centres undefined)	0	-14	13	-17	4	-23	·	·
CC(C)OC(=O)CSc1nnc(CNc2ccc(Cl)cc2)n1Cc1ccccc1	15	55*	50	53*	26*	29	24*	51*
CN(C)c1ccc(/C=C/c2ccc3c4ccccc4ccc3[n+]2-c2ccccc2)cc1	10	·	·	·	43*	22	79*	78*
COc1ccc(C2CCCN2CC(O)COc2ccccc2C(C)C)cc1 (centres undefined)	2	-20	14	-20	24*	-26	33*	41*
COC(=O)c1cc(NC(=O)c2c(-c3c(Cl)cccc3Cl)noc2C)ccc1N1CCOCC1	4	-12	5	-16	24*	-4	1	7
CC(=O)c1ccc(-n2nnnc2SCC(=O)N2CCc3ccccc3C2)cc1	16	·	·	·	29*	9	10	12
O=C(NCc1ccc(F)cc1)C1CCCN(c2cnccn2)C1 (centres undefined)	2	-6	12	-13	11	-29	·	·
CC(C)(C)S(=O)N1Cc2cc(C(=O)N3CCOCC3)nc(-c3cccc(Br)c3)c2[C@@H]1CCO (some centres undefined)	1	·	·	·	·	-10	·	·
COc1cc(CNc2ccccc2Oc2cc(=O)n(C)c(=O)n2C)cc(OC)c1OC	3	-7	16	-17	37*	8	25*	24*
COC(=O)COc1ccc(-c2ccccc2)cc1C=O	4	2	7	10	31*	6	17	38*
